Hits are enriched below; roughly 1.5% of the tested compounds scored in any of these assays.
CSN deneddyl inh = inhibitors of CSN-mediated cullin deneddylation, primary screen, biochemical, fluorescence polarization, uHTS; COP9 signalosome complex subunit 5 (Homo sapiens), Q92905; Purified CSN, SCF-Nedd8-OG deneddylation; inhibition, % at 12.5 µM; 0.38% of 360,000 active;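 active = pattern-corrected inhibition above about 35%, with an unprinted fluorescence ratio check between 0.5 and 1.5, limit read from the data, passing the limit was not always enough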
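Schedule: reaction 90 min, room temperature / Assay system: HEK293T-derived human Csn5 enzyme / Input: Csn5 at 0.24 nM final / Measure: inhibition of Csn5 cleavage, % / Control set: substrate-only high control, full reaction low control / Technique: fluorescence polarization of the substrate / Buffer or medium: Tris/NaCl/DTT buffer, pH 7.5 / Reagent: SCFSkp2-Nedd8OG substrate at 10 nM final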
HNF4A DNA FP = change in binding of human HNF4A to DNA, primary screen, biochemical, fluorescence polarization, FITC-DNA; activity change, % at 10 µM; 1 h; Hepatocyte nuclear factor 4-alpha (Homo sapiens), P41235; 0.3% of 360,000 active; AID 1224865, 2016; in the data active = activity change above about 30%, passing the limit was not always enough
Rpn11 inh = Rpn11 (PSMD14) deubiquitinase inhibitors, primary screen, biochemical, fluorescence polarization, uHTS; 26S proteasome non-ATPase regulatory subunit 14 (Homo sapiens), O00487; human 26S proteasome, Ub4-pepOG fluorescence polarization; 20S core pre-blocked with epoxomicin; inhibition, % at 20 µM; 0.59% of 360,000 active; AID 588493, 2011;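 active = inhibition at 20 µM, scaled to each plate's controls, above about 33%, limit read from the data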
TPT1 inh = Candida albicans TPT1 enzyme inhibitors, primary screen, biochemical, fluorescence polarization. tRNA 2'-phosphotransferase TPT1 (Candida albicans SC5314). recombinant caTPT1, FP RNA substrate dephosphorylation. inhibition, % at 5 µM. 0.81% of 300,000 active;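 active = inhibition above the mean of all tested compounds plus 3 SD, set per screening campaign, cut at about 24% in these data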
Rpn11 inh conf = Rpn11 (PSMD14) deubiquitinase inhibitors, confirmation, biochemical, fluorescence polarization, single concentration | shares compounds with Rpn11 inh | purified human 26S proteasome, Ub4-pepOG fluorescence polarization; proteasome pretreated with epoxomicin | inhibition, % at 20 µM | 29% of 1,900 active
MMP-2 counter = MMP-2 enzyme inhibition, confirmation, counter-screen for RPN11 inhibitor project, biochemical, fluorescence, single concentration; shares compounds with Rpn11 inh; recombinant MMP-2, FRET peptide cleavage fluorescence; inhibition, % at 20 µM; 4% of 1,900 active; AID 602330, 2012;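 also: human MMP-2 activated beforehand with APMA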
Target sequence (P08253 whole entry, looked up): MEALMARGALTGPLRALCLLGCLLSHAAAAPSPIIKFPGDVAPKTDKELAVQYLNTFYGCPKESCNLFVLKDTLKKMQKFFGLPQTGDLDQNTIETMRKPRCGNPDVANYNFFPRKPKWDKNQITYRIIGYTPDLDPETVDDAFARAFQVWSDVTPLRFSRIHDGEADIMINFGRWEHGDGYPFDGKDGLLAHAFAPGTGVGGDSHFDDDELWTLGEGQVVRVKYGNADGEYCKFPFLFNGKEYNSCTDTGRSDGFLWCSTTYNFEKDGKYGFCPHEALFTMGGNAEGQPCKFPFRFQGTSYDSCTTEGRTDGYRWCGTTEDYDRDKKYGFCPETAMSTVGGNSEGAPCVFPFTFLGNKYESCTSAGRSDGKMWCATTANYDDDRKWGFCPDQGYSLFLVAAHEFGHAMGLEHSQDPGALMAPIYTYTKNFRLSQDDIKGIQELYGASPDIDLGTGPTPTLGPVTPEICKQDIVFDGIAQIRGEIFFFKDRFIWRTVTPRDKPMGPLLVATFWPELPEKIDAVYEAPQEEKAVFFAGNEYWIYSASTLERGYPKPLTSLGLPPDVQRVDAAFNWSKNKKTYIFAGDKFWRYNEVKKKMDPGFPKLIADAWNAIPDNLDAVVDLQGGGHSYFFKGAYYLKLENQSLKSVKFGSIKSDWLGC
Thrombin inh = bovine thrombin protease inhibition, confirmation, counter-screen for Rpn11 inhibitor project, biochemical, fluorescence polarization, single concentration; inhibition, % at 20 µM; 13% of 1,900 active; AID 602333, 2012; bovine thrombin cleavage of Ub4-pepOG; shares compounds with Rpn11 inh;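 active = mean inhibition at least 40% at 20 µM, or signal 3 deviations below plate average, so some actives read negative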
Of the large screens only hits and unclear results are named; the others gave an inactive call (follow-up assays come after a bar, where shown). Rule as the data show it, unless noted: active = inhibition above about 40%; inactive = the rest.

CCOC(=O)c1sc(NC(=O)/C=C/c2c(F)cccc2Cl)nc1C	HNF4A DNA FP 34, Rpn11 inh 48 | Rpn11 inh conf inactive | MMP-2 counter inactive | Thrombin inh inactive
CC(=O)n1nc(-c2ccccc2)nc1NCc1cccs1	none
c1ccc2c(c1)COc1c3ncccc3nn1-2	none (no result: TPT1 inh)
CCN(C[C@H]1N[C@@](Cc2ccccc2)(C(=O)OC)[C@H]2C(=O)N(C)C(=O)[C@@H]12)C(=O)C1CCCCC1	none (no result: TPT1 inh)
COc1cc(C(=O)NNC(=S)NCc2ccco2)cc(OC)c1OC	none
Cc1ccc2nc(N(CCCN(C)C)C(=O)c3ccc(S(=O)(=O)N4CCc5ccccc5C4)cc3)sc2c1	none
CCOC(=O)Cn1ncc(-c2ccccc2)c1N	Rpn11 inh 169 | Rpn11 inh conf inactive | MMP-2 counter inactive | Thrombin inh inactive
CN1C(=S)N(c2cccnc2)C(=O)/C1=C\c1ccc(C(C)(C)C)cc1	none
N#CCC(=O)Nc1ccc(C(=O)OCC(=O)c2ccc3c(c2)NC(=O)CO3)cc1	Rpn11 inh 45 (no result: TPT1 inh) | Rpn11 inh conf inactive | MMP-2 counter inactive | Thrombin inh inactive
COC1=C/C(=C/c2c(N)n3nc(CC(=O)N4CCCC4)sc3nc2=O)C=CC1=O	Rpn11 inh 70 | Rpn11 inh conf inactive | MMP-2 counter inactive | Thrombin inh inactive
Cc1ccc(CNC(=O)c2ccc(N3CCC4(CC3)CC(c3cccc(Br)c3)=NO4)c(NC(=O)c3cccc(C)c3)c2)cc1	Rpn11 inh 42 | Rpn11 inh conf inactive | MMP-2 counter inactive | Thrombin inh inactive
Cn1c(=O)[nH]c(=O)c2cc(C(=O)c3cc(F)ccc3O)cnc21	Rpn11 inh 68 | Rpn11 inh conf inactive | MMP-2 counter inactive | Thrombin inh inactive
Cc1ccc(-c2ccc(CCC(=O)O)n2-c2ccc(O)cc2)cc1	none
CSc1ccc(CN2CCC(C)(Oc3ccccc3F)C2)cc1 (centres undefined)	none (no result: TPT1 inh)
O=C(COC(=O)c1cccc(Cl)c1)Nc1cc(S(=O)(=O)N2CCOCC2)ccc1N1CCOCC1	none (no result: TPT1 inh)
C=CCc1cc(/C=C2/NC(=S)NC2=O)cc(OC)c1O	Rpn11 inh 47 | Rpn11 inh conf inactive | MMP-2 counter inactive | Thrombin inh inactive
COC(=O)c1ccccc1NC(=O)CN1CCN(Cc2ccccc2)CC1	Rpn11 inh 37 | Rpn11 inh conf inactive | MMP-2 counter inactive | Thrombin inh inactive
CCOC(=O)Cc1csc(NC(=O)c2sc3nc4c(C)cc(C)cc4cc3c2N)n1	HNF4A DNA FP 40, Rpn11 inh 48 | Rpn11 inh conf inactive | MMP-2 counter inactive | Thrombin inh inactive
CCOC(=O)C1=C(COC(=O)c2ccc(Br)c(S(=O)(=O)N3CCOCC3)c2)NC(=O)NC1C (centres undefined)	none (no result: TPT1 inh)
N[C@@H](Cc1cc(I)c(Oc2cc(I)c(O)c(I)c2)c(I)c1)C(=O)O	none (no result: CSN deneddyl inh, HNF4A DNA FP, Rpn11 inh)
O=C(NC1CCCCC1)c1cccc2c1C(=O)c1ccc(N3CCCC3)cc1S2(=O)=O	none (not shown: Rpn11 inh, TPT1 inh)
N=c1c(C(=O)NC2CCCCC2)cc2c(=O)n3ccccc3nc2n1Cc1ccc(F)cc1	Rpn11 inh 51 | Rpn11 inh conf inactive | MMP-2 counter inactive | Thrombin inh inactive
CC(C)(C)c1cc(C(F)(F)F)c(C#N)c(=O)[nH]1	Rpn11 inh 65 | Rpn11 inh conf inactive | MMP-2 counter inactive | Thrombin inh inactive
Cc1ccc(NC(=O)CSc2nnc(CNC(=O)c3ccco3)n2C)cc1	none
N#CCC(=O)c1ccccc1Oc1ccc(Cl)cc1	Rpn11 inh 65 | Rpn11 inh conf inactive | MMP-2 counter inactive | Thrombin inh inactive
Cc1cccc(C(=O)NCC(c2ccc(F)cc2)N2CCOCC2)c1 (centres undefined)	none
Cc1cccc(N=C2NC(=O)/C(=C\c3cccs3)S2)c1	Rpn11 inh 42 | Rpn11 inh conf inactive | MMP-2 counter inactive | Thrombin inh inactive
CCCCCCCCN1C(=O)[C@H](CC(=O)NCc2cccc(C(F)(F)F)c2)C[C@@]2(C(=O)OCC)CCCC=C12	none (no result: Rpn11 inh, TPT1 inh)
CC(=O)Nc1cc(NC(C)=O)cc(C(=O)OCC(=O)c2ccc3c(c2)NC(=O)CO3)c1	none
O=C(c1ccc(CS(=O)c2ccccc2Cl)o1)N1CCN(c2ccccn2)CC1 (centres undefined)	none
Cc1cc(NC(=O)CCC(=O)N(c2ccccc2)C(C(=O)NCC2CCCO2)c2cccnc2)no1 (centres undefined)	Rpn11 inh 54 | Rpn11 inh conf inactive | MMP-2 counter inactive | Thrombin inh inactive
CC(=O)N1CCc2cc(N=NC3=C(O)CCCC3=O)ccc21	HNF4A DNA FP 43, Rpn11 inh 56 | Rpn11 inh conf 51 | MMP-2 counter inactive | Thrombin inh inactive
COC(=O)c1ccc(NC(=O)Cn2nc(-c3ccncc3)nc2SCC(=O)Nc2nccs2)cc1	Rpn11 inh 34 | Rpn11 inh conf inactive | MMP-2 counter inactive | Thrombin inh inactive
Cc1ccc(C)n1-c1ccc(C(=O)/C=C/N(C)C)cc1	Rpn11 inh 50 | Rpn11 inh conf inactive | MMP-2 counter inactive | Thrombin inh inactive
O=C(Cn1c2ccccc2c(=O)c2ccccc21)N/N=C/c1cc([N+](=O)[O-])ccc1N1CCCCCC1	Rpn11 inh active | Rpn11 inh conf inactive | MMP-2 counter inactive | Thrombin inh inactive
O=C(COC(=O)COc1ccc(Cl)cc1Cl)NC1CCS(=O)(=O)C1 (centres undefined)	none (no result: TPT1 inh)
CC1Nc2ncnc(N3CCc4ccccc4C3)c2N(Cc2ccc(Cl)cc2)C1=O (centres undefined)	Rpn11 inh 43 | Rpn11 inh conf inactive | MMP-2 counter inactive | Thrombin inh inactive
O=C(Nc1ccccc1N1CCCC1)c1cc(=O)[nH]c2ccccc12	none (no result: TPT1 inh)
CCN1CCc2c(sc(NC(=O)c3ccc(S(=O)(=O)N(C)CC4CCCO4)cc3)c2C(N)=O)C1 (centres undefined)	none
N#CNC(=Nc1cccc(F)c1)SCc1cccc(F)c1	none
O=C(N/N=C/c1cccnc1)c1ccccc1Cl	none
Nc1c(/C=C2/C=CC(=O)C(O)=C2)c(=O)nc2sc(CC(=O)N3CCOCC3)nn12	none (no result: TPT1 inh)
COc1cc(C#N)ccc1OCC(=O)Nc1cccc(S(=O)(=O)N(C)c2ccccc2)c1	none (no result: TPT1 inh)

From PubChem
